Assays:
[1] = Clearance in rat at 2 mg/kg, iv and 10 mg/kg, po; type: ADME, organism-based; conditions: in vivo
[2] = Half life in rat at 2 mg/kg, iv and 10 mg/kg, po; type: ADME, organism-based; conditions: in vivo
PBMC = test: Antiinflammatory activity in human PBMC assessed as inhibition of LPS-induced TNFalpha release treated for 5 mins before LPS challenge measured after 6 hrs by ELISA; type: functional, cell-based
Outline: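 PBMCs purified from heparinized healthy-volunteer blood by Ficoll-Hypaque gradient and suspended at 5 × 10⁶/mL in RPMI with 10% FBS. Cells preincubated with compound (0.2% DMSO) for 5 min at room temperature. LPS added from a 200 ng/mL stock, then 6 h at 37 °C. Medium TNF-α measured by ELISA. IC50 by linear regression.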

[3] = target: T1, Inhibitor of nuclear factor kappa-B kinase subunit beta (Homo sapiens, UniProt O14920); test: Inhibition of IKK2
T1 sequence (O14920 whole entry): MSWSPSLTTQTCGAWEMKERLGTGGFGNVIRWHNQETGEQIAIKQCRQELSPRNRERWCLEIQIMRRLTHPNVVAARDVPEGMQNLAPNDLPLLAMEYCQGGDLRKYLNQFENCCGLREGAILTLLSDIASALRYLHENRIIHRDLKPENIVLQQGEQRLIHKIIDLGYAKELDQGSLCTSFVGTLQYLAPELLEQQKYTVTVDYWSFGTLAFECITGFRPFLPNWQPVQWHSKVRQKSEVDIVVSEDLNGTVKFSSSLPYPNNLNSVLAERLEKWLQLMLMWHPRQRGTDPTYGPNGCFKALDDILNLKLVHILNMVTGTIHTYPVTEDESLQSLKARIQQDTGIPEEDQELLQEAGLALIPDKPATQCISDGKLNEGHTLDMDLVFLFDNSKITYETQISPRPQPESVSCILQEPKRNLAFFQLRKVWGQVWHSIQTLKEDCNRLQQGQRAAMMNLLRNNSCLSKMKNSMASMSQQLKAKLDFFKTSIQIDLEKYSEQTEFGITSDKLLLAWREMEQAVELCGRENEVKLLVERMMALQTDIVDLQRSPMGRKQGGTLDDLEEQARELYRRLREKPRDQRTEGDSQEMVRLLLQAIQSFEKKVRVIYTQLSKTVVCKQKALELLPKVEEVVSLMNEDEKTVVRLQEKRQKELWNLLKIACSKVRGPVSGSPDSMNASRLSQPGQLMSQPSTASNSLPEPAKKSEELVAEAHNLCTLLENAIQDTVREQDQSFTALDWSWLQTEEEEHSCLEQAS
Outline: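 IKK-2 added at room temperature to 50 µg/mL GST-IκBα with ATP in 25 mM Tris·HCl, pH 7.5, containing MgCl₂, phosphate salts, NaCl, KCl, 1 mM DTT, 5% glycerol and BSA. Stopped after 60 min with 33 mM EDTA. Phospho-IκBα read by fluorescence-polarization competition between an anti-phospho-IκBα antibody and a fluorescein-labelled phosphopeptide.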

[4] = target: T2, Inhibitor of nuclear factor kappa-B kinase subunit alpha (Homo sapiens, UniProt O15111); test: Inhibition of IKK1
T2 sequence (O15111 whole entry): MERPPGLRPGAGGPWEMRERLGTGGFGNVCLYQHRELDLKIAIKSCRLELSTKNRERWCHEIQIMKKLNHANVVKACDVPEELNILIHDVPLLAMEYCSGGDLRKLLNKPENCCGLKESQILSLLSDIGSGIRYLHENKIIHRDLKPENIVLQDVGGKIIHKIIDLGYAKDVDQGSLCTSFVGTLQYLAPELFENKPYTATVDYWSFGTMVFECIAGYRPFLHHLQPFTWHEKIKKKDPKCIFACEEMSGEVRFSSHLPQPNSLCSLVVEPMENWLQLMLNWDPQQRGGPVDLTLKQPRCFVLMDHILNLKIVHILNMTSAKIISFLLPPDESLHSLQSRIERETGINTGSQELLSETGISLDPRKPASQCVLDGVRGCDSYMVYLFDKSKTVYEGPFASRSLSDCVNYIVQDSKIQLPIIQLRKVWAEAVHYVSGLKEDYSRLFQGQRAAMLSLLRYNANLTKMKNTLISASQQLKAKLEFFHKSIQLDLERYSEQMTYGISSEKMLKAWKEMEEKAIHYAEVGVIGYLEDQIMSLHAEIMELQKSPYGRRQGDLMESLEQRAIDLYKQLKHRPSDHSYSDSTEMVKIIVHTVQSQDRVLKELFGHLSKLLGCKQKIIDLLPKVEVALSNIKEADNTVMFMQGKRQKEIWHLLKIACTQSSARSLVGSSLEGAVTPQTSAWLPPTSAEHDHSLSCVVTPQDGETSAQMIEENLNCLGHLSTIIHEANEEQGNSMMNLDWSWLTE

Mus musculus [5] = test: Antiinflammatory activity in po dosed BALB/c mouse assessed as inhibition of LPS-induced TNFalpha release administered for 5 hrs before LPS challenge measured after 6.5 hrs post dose by ELISA; type: functional, organism-based
Outline: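 BALB/c female mice, 6–8 weeks old, n = 7–8 per treatment. Compounds given by oral gavage at 30 and 100 mg/kg in PEG400/HCl/Tween80/water; controls received vehicle alone. Five hours later, E. coli O111:B4 LPS 50 µg/kg ip. Serum collected 90 min after LPS, TNF-α measured by ELISA. Drug exposure sampled 6.5 h post-dose. Mean ± standard error.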

Blood [6] = test: Antiinflammatory activity in mouse whole blood assessed as inhibition of LPS-induced TNFalpha release treated for 5 mins before LPS challenge measured after 6 hrs by ELISA; type: functional, tissue-based
Canis familiaris = test: Metabolic stability in dog assessed as metabolite (S)-N-(1-(3-(5-amino-8-methyl-8H-imidazo[4,5-d]thiazolo[5,4-b]pyridin-2-yl)phenyl)ethyl)acetamide total AUC at 2 mg/kg, iv; type: ADME, organism-based, Canis lupus familiaris; set-up: dose 2 mg/kg, route intravenous, time AUCmax; conditions: in vivo
Rattus norvegicus = test: Metabolic stability in rat assessed as metabolite (S)-N-(1-(3-(5-amino-8-methyl-8H-imidazo[4,5-d]thiazolo[5,4-b]pyridin-2-yl)phenyl)ethyl)acetamide total AUC at 2 mg/kg, iv and 10 mg/kg, po; type: ADME, organism-based; conditions: in vivo
Mus musculus [7] = test: Metabolic stability in mouse assessed as metabolite (S)-N-(1-(3-(5-amino-8-methyl-8H-imidazo[4,5-d]thiazolo[5,4-b]pyridin-2-yl)phenyl)ethyl)acetamide total AUC at 2 mg/kg, iv and 10 mg/kg, po; type: ADME, organism-based; conditions: in vivo
Blood [8] = test: Antiinflammatory activity in human whole blood assessed as inhibition of LPS-induced TNFalpha release treated for 5 mins before LPS challenge measured after 6 hrs by ELISA; type: functional, tissue-based
[9] = target: Serine/threonine-protein kinase 16 (Homo sapiens) (UniProt O75716); test: Residual activity at STK16 at 10 uM relative to control
Chain of Serine/threonine-protein kinase 16 (Homo sapiens) (O75716 whole entry): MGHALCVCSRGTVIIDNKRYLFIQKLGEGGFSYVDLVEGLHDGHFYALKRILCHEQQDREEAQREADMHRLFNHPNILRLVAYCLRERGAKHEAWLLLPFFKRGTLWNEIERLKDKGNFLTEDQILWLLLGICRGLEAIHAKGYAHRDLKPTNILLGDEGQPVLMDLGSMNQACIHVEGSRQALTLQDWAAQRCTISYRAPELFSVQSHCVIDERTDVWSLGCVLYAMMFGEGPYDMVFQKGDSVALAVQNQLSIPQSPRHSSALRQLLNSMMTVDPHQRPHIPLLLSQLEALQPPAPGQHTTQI

[10] = target: Death-associated protein kinase 2 (Homo sapiens) (UniProt Q9UIK4); test: Residual activity at DAPK2 at 10 uM relative to control
Chain of Death-associated protein kinase 2 (Homo sapiens) (Q9UIK4 whole entry, looked up): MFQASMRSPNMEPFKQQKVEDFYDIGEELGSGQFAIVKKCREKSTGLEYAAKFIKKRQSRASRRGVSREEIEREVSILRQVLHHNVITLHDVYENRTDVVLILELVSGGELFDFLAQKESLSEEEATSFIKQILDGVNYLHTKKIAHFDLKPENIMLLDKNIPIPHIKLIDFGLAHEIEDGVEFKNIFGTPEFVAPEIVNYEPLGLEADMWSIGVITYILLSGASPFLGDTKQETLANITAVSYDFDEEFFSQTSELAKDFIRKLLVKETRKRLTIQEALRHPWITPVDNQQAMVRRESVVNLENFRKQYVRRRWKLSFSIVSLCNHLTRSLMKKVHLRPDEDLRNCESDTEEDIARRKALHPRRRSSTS

Row | Compound | IC50 (PBMC) | IC50 [3] | further results
1 | CCNc1nc2sc(-c3cccc([C@H](C)NC(=O)c4cc(C)on4)c3)nc2c2c1ncn2C | 940 nM | 78 nM | clearance [1]: 2.8 mL/min/kg; half-life [2]: 2.8 h
2 | CCNc1nc2sc(-c3cccc([C@H](C)NC(=O)CNC(C)=O)c3)nc2c2c1ncn2C | 480 nM | 27 nM | 
3 | CNc1nc2sc(-c3cccc([C@H](C)NC(C)=O)c3)nc2c2c1ncn2C | 80 nM | 6 nM | IC50 [4]: 230 nM
4 | CCNc1nc2sc(-c3cccc([C@H](C)NC(=O)C4CCN(C)CC4)c3)nc2c2c1ncn2C | 560 nM | 10 nM | clearance [1]: 130 mL/min/kg
5 | CC(=O)N[C@@H](C)c1cccc(-c2nc3c(nc(NCC(F)(F)F)c4ncn(C)c43)s2)c1 | 1360 nM | 57 nM | 
6 | Cc1ccc2nc(NCCN)c3ncc(C)n3c2c1 [BMS-345541] | 1000 nM |  | 
7 | CCNc1nc2sc(-c3cccc([C@@H](C)NC(C)=O)c3)nc2c2c1ncn2C | 700 nM | 55 nM | 
8 | CNc1nc2sc(-c3cccc([C@@H](C)NC(C)=O)c3)nc2c2c1ncn2C | 560 nM | 28 nM | 
9 | COc1nc2sc(-c3cccc([C@H](C)NC(C)=O)c3)nc2c2c1ncn2C | > 10000 nM | > 500 nM | 
10 | CNc1nc2sc(-c3ccc(CNC(C)=O)cc3)nc2c2c1ncn2C | 530 nM | 60 nM | 
11 | CCNCC(=O)N[C@@H](C)c1cccc(-c2nc3c(nc(NCC)c4ncn(C)c43)s2)c1 | 440 nM | 39 nM | 
12 | CC(=O)NCc1cc(-c2cc3nc(NC4CC4)c4ncn(C)c4n3n2)ccc1F | 730 nM |  | 
13 | CCNc1nc2sc(-c3cccc([C@H](C)NC(=O)COCC)c3)nc2c2c1ncn2C | 600 nM | 16 nM | 
14 | CC(=O)N[C@@H](C)c1cccc(-c2nc3c(nc(NC(=O)N(C)C)c4ncn(C)c43)s2)c1 |  | 130 nM | 
15 | CNc1nc2sc(-c3cccc(C(C)NC(C)=O)c3)nc2c2c1ncn2C (stereo not given) | 170 nM | 9 nM | IC50 [4]: 430 nM
16 | CCNc1nc2sc(-c3cccc([C@H](C)NC(=O)C4CCNCC4)c3)nc2c2c1ncn2C | 290 nM | 20 nM | clearance [1]: 3 mL/min/kg; half-life [2]: 2.9 h
17 | CCNc1nc2sc(-c3cccc(C(C)(C)NC(C)=O)c3)nc2c2c1ncn2C | 400 nM | 36 nM | 
18 | CC(=O)N[C@@H](C)c1cccc(-c2nc3c(nc(N)c4ncn(C)c43)s2)c1 | 290 nM | 13 nM | inhibition (Mus musculus [5]): Dose-dependent effect; IC50 (Blood [6]): 1000 nM; AUC (Canis familiaris): 400 nM; AUC (Rattus norvegicus): 2400 nM; AUC (Mus musculus [7]): 3.37 µM; IC50 (Blood [8]): 2000 nM; residual activity [9]: < 10%; residual activity [10]: < 10%
19 | CC(=O)N[C@@H](C)c1cccc(-c2nc3c(nc(N(C)C)c4ncn(C)c43)s2)c1 | 990 nM | 100 nM | 
20 | CC(=O)N[C@@H](C)c1cccc(-c2nc3c(nc(NCCN)c4ncn(C)c43)s2)c1 | 4890 nM | 49 nM | 
21 | CCNc1nc2sc(-c3cccc([C@H](C)NC(=O)C4(C)CC4)c3)nc2c2c1ncn2C | 440 nM | 34 nM | clearance [1]: 7.5 mL/min/kg; half-life [2]: 2 h
22 | CCNc1nc2sc(-c3cccc([C@H](C)NC(=O)c4cccc(S(C)(=O)=O)c4)c3)nc2c2c1ncn2C | 220 nM | 41 nM | clearance [1]: 5.1 mL/min/kg; half-life [2]: 1.5 h
